Laboratory results taken from ChEMBL document CHEMBL5712908, “A genome-wide RNAi screen reveals essential therapeutic targets of breast cancer stem cells” (2019).
The source made the active and inactive calls. The rule behind the calls is not given here.

Test system: SUM149PT
Assay: Synergistic anticancer activity against human SUM149 cells assessed as decrease in docetaxel induced ALDHbr cells at 62 nM in presence of salinomycin by LSR2 cytometer analysis
Type: functional, cell-based
Method in brief: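 SUM159 or SUM149 cells treated 72 h in adherent conditions; docetaxel combined with other drugs at 2 nM; combination doses chosen from synergy distributions (Sal/JQ1 62 nM/62 nM). ALDEFLUOR staining with DEAB control, flow cytometry on LSR2. n = 8; Student's t-test; mean ± SD.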

In the case of `Cc1sc2c(c1C)C(c1ccc(Cl)cc1)=N[C@@H](CC(=O)OC(C)(C)C)c1nnc(C)n1-2`, the Activity was “Active”.
